# In ChEMBL document CHEMBL1152204, “Novel potent and highly selective human A(3) adenosine receptor antagonists belonging to the 4-amido-2-arylpyrazolo[3,4-c]quinoline series: molecular docking analysis and pharmacological studies” (Bioorg Med Chem, 2009):
# Experiments:
# [1] = target: T1, Adenosine receptor A3 (Rattus norvegicus) (UniProt P28647); test: Displacement of [125I]AB-MECA from rat adenosine A3 receptor expressed in HEK293 cells at 1 uM by scintillation counting; format: cell-based
# T1 sequence (whole entry): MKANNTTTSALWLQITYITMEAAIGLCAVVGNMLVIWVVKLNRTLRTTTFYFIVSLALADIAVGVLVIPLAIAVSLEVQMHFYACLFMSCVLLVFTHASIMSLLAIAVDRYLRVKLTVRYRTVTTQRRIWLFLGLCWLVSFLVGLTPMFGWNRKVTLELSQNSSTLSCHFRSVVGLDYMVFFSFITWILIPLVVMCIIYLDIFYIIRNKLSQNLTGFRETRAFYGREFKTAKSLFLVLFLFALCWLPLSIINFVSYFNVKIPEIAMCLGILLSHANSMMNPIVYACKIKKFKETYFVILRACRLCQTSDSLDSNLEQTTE
# Method in brief: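 rA3-HEK293 membranes (10 µg protein) with 0.5 nM [125I]AB-MECA in Tris-HCl/MgCl2/EDTA buffer pH 7.4; 120 min at 25 °C; GF/B filtration and scintillation counting; percent inhibition at 1 µM test compound.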
# Adenosine receptor A3 [2] = target: T2, Adenosine receptor A3 (Homo sapiens, UniProt P0DMS8); test: (§1) Displacement of [125I]AB-MECA from human adenosine A3 receptor expressed in CHO cells by scintillation counting; format: cell-based
# T2 sequence (P0DMS8 whole entry): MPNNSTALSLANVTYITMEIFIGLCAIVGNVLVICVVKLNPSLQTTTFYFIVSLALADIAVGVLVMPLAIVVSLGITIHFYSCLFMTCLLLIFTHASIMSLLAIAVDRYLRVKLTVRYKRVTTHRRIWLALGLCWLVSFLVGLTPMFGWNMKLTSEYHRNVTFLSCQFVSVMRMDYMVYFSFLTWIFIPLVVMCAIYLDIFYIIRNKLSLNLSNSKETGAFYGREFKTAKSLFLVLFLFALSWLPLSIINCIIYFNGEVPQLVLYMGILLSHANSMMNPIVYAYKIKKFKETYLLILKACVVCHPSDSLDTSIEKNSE
# Method in brief: (§2)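 hA3-CHO membranes (50 µg protein) with 0.5 nM [125I]AB-MECA in 50 mM Tris-HCl, 10 mM MgCl2, 1 mM EDTA, pH 7.4; six to eight ligand concentrations; 120 min at 4 °C. Nonspecific binding: 1 µM AB-MECA. GF/B filtration. Ki by Cheng–Prusoff, means of four assays in duplicate.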
# Adenosine receptor A2a [3] = target: T3, Adenosine receptor A2a (Homo sapiens, UniProt P29274); test: Displacement of [3H]ZM241385 from human adenosine A2A receptor expressed in CHO cells at 1 uM by scintillation counting; format: cell-based
# Method in brief: (§3)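 hA2A-CHO membranes (50 µg protein) with 1 nM [³H]ZM241385 in 50 mM Tris-HCl, 10 mM MgCl2, pH 7.4; 60 min at 4 °C; nonspecific binding with 1 µM ZM241385. GF/B filtration. Ki from six to eight concentrations via Cheng–Prusoff; or % inhibition at 1 µM.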
# [4] = target: T4, Adenosine receptor A1 (Homo sapiens) (UniProt P30542); test: Displacement of [3H]DPCPX from human adenosine A1 receptor expressed in CHO cells at 1 uM by scintillation counting; format: cell-based
# T4 sequence (whole entry): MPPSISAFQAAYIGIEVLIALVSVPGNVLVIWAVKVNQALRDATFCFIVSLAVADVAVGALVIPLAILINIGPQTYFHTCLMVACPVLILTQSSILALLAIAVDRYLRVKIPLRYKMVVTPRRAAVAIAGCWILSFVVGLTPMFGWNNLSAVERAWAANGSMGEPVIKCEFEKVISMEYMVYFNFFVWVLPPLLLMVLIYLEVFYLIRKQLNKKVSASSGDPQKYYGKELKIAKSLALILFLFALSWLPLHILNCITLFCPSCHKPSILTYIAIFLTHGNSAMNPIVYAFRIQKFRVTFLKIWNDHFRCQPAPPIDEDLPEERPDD
# Method in brief: (§4)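 hA1-CHO membranes (50 µg protein) with 1 nM [³H]DPCPX in 50 mM Tris-HCl pH 7.4, 120 min at 25 °C; nonspecific binding with 10 µM CHA. GF/B filtration. Ki from six to eight concentrations via Cheng–Prusoff (four duplicate assays); or % inhibition at 1 µM.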
# [5] = target: T5, Adenosine receptor A2b (Homo sapiens) (UniProt P29275); test: Antagonist activity at human adenosine A2B receptor expressed in CHO cells assessed as inhibition of NECA-induced cAMP accumulation at 1 uM; format: functional, cell-based
# T5 sequence (whole entry): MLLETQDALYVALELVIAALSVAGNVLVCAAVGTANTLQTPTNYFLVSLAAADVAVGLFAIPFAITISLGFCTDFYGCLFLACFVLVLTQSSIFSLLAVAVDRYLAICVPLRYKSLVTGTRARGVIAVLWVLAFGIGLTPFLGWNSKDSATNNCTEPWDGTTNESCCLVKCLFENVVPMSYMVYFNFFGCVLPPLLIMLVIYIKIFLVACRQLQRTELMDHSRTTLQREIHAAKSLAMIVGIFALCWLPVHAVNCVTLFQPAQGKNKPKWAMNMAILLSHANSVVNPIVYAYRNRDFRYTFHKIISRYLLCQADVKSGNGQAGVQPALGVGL
# Method in brief: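 Whole hA2B-CHO cells (1 × 10⁶/assay) in buffered saline, pH 7.4, with 2 IU/ml adenosine deaminase and Ro 20-1724; preincubated 10 min at 37 °C. Stimulated with 200 nM NECA; compound at 1 µM. Stopped with cold 6% TCA, ether-extracted; cAMP by [³H]cAMP competition protein binding; % inhibition reported.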
# Adenosine receptor A3 [6] = target: T2, Adenosine receptor A3; test: Antagonist activity at human adenosine A3 receptor expressed in CHO cells assessed as inhibition of CI-IB-MECA-mediated inhibition of cAMP accumulation by competition protein binding assay; format: functional, cell-based
# Method in brief: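 hA3-CHO cells (1 × 10⁶/assay) preincubated 10 min at 37 °C in buffered saline pH 7.4 with adenosine deaminase (2 IU/ml) and Ro 20-1724. cAMP inhibited by 100 nM Cl-IB-MECA; antagonist 1 nM–1 µM. TCA stop, ether extraction, cAMP by [³H]cAMP/adrenal binding-protein competition. IC50 as mean of four experiments.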
# [7] = target: T6, Adenosine receptor A3 (Homo sapiens) (UniProt P0DMS8); test: as §1; format: cell-based; parameters: concentration or dose not given beside the values; details: concentration not given here; method in brief: as §2
# T6 sequence (whole entry): T2 sequence (P0DMS8 whole entry)
# Adenosine receptor A2a [8] = target: T3, Adenosine receptor A2a; test: Displacement of [3H]ZM241385 from human adenosine A2A receptor expressed in CHO cells by scintillation counting; format: cell-based; method in brief: as §3
# Adenosine receptor A1 = target: T7, Adenosine receptor A1 (Homo sapiens, UniProt P30542); test: Displacement of [3H]DPCPX from human adenosine A1 receptor expressed in CHO cells by scintillation counting; format: cell-based; method in brief: as §4
# T7 sequence (P30542 whole entry): T4 sequence (whole entry)
# T3 sequence (P29274 whole entry): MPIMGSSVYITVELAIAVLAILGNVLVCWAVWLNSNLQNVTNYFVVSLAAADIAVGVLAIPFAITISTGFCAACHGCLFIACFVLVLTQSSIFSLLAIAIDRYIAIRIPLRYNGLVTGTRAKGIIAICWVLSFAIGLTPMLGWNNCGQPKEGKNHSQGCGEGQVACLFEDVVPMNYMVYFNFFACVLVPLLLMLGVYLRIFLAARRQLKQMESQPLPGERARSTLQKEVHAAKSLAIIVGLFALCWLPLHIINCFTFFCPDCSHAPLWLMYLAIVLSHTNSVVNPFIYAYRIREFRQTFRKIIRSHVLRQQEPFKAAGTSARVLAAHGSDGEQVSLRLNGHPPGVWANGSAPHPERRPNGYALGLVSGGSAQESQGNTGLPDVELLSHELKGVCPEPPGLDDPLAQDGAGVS
inhibition [1] [%],Ki (Adenosine receptor A3 [2]) [nM],inhibition (Adenosine receptor A2a [3]) [%],inhibition [4] [%],inhibition [5] [%],IC50 (Adenosine receptor A3 [6]) [nM],inhibition [7] [%],Ki (Adenosine receptor A2a [8]) [nM],Ki (Adenosine receptor A1) [nM],Compound
21,24.7,2,4,3,145,–,–,–,O=C(Nc1nc2ccccc2c2cn(-c3ccc(Cl)cc3)nc12)c1ccncc1
–,60,1,23,2,–,–,–,–,O=C(Nc1nc2ccccc2c2cn(-c3ccccc3)nc12)c1cccc(C(F)(F)F)c1
26,5,1,8,1,41,–,–,–,O=C(Nc1nc2ccccc2c2cn(-c3ccccc3)nc12)c1ccncc1
–,–,3,4,6,–,24,–,–,O=C(c1cccc(C(F)(F)F)c1)N(C(=O)c1cccc(C(F)(F)F)c1)c1nc2ccccc2c2cn(-c3ccccc3)nc12
23,15.5,9,3,15,107,–,–,–,O=C(Nc1nc2ccccc2c2cn(-c3ccccc3)nc12)c1ccccn1
–,40,2,1,2,–,–,–,–,O=C(Nc1nc2ccccc2c2cn(-c3ccccc3)nc12)c1ccsc1
–,60,1,12,2,–,–,–,–,O=C(Nc1nc2ccccc2c2cn(-c3ccccc3)nc12)c1cscn1
–,–,7,6,4,–,30,–,–,Nc1nc2ccccc2c2cn(-c3cccc(C(F)(F)F)c3)nc12
27,10.5,1,26,1,76,–,–,–,O=C(Nc1nc2ccccc2c2cn(-c3ccccc3)nc12)c1cccnc1
–,480,10,6,5,–,–,–,–,O=c1[nH]c2ccccc2c2cn(-c3ccc(C(F)(F)F)cc3)nc12
–,–,26,–,–,–,–,–,–,Cc1ccc(-n2cc3c(n2)c(NC(=O)c2ccccc2)nc2ccccc23)cc1
–,–,0,0,–,–,–,–,–,O=C(c1ccccc1)N(C(=O)c1ccccc1)c1nc2ccccc2c2cn(-c3ccccc3)nc12
–,–,–,–,–,–,–,2860,–,Cc1cccc(-n2cc3c(n2)c(NC(=O)c2ccccc2)nc2ccccc23)c1
–,2,0,0,–,–,–,–,–,O=C(Nc1nc2ccccc2c2cn(-c3ccccc3)nc12)c1ccccc1
11,11.5,1,17,2,83,–,–,–,O=C(Nc1nc2ccccc2c2cn(-c3ccc(Cl)cc3)nc12)c1ccco1
29,3.4,20,34,3,21,–,–,–,O=C(Nc1nc2ccccc2c2cn(-c3ccccc3)nc12)c1ccco1
–,945,2,6,1,–,–,–,–,O=C(Nc1nc2ccccc2c2cn(-c3ccccc3)nc12)c1ncccn1
–,140,1,10,3,–,–,–,–,O=C(Nc1nc2ccccc2c2cn(-c3ccc(C(F)(F)F)cc3)nc12)c1ccccc1
–,50,1,45,6,–,–,–,–,O=C(Nc1nc2ccccc2c2cn(-c3ccccc3)nc12)c1cccs1
–,65,6,6,2,–,–,–,–,O=C(Nc1nc2ccccc2c2cn(-c3ccccc3)nc12)c1cnccn1
5,6.3,1,20,35,26,–,–,–,Cc1cccc(C(=O)Nc2nc3ccccc3c3cn(-c4ccccc4)nc23)c1
–,–,5,2,3,–,4,–,–,O=c1[nH]c2ccccc2c2cn(-c3cccc(C(F)(F)F)c3)nc12
–,52,1,13,3,–,–,–,–,O=C(Nc1nc2ccccc2c2cn(-c3cccc(C(F)(F)F)c3)nc12)c1ccccc1
–,50,2,9,5,–,–,–,–,O=C(Nc1nc2ccccc2c2cn(-c3ccccc3)nc12)c1ccoc1
30,7.5,10,–,5,49,–,–,500,Cc1ccc(C(=O)Nc2nc3ccccc3c3cn(-c4ccccc4)nc23)o1
7,11.5,1,6,38,54,–,–,–,Cc1ccc(C(=O)Nc2nc3ccccc3c3cn(-c4ccccc4)nc23)cc1
–,415,3,10,4,–,–,–,–,O=C(Nc1nc2ccccc2c2cn(-c3ccccc3)nc12)c1ccc(C(F)(F)F)cc1
–,–,1,17,1,–,29,–,–,O=C(c1ccc(C(F)(F)F)cc1)N(C(=O)c1ccc(C(F)(F)F)cc1)c1nc2ccccc2c2cn(-c3ccccc3)nc12
–,–,1,1,11,–,11,–,–,Nc1nc2ccccc2c2cn(-c3ccc(C(F)(F)F)cc3)nc12
–,210,6,9,3,–,–,–,–,O=C(Nc1nc2ccccc2c2cn(-c3ccccc3)nc12)c1ccncn1
